Data on five molecules can be found in ChEMBL document CHEMBL4340558, “Synthesis, biological evaluation, and molecular docking study of sulfonate derivatives as nucleotide pyrophosphatase/phosphodiesterase (NPP) inhibitors” (Bioorg Med Chem, 2019).

Assay [1] has as its target T1, Autotaxin (Homo sapiens, UniProt Q13822). Nature of the assay: Inhibition of human NPP2 expressed in African green monkey COS7 cell membranes pre-incubated for 5 mins before pNP-TMP substrate addition and further incubated for 35 mins by colorimetric method relative to untreated control. Further details: concentration or dose not given beside the values. The gist of the method:
(§1)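 Single-point screen at 100 µM test compound, added from a 1 mM stock in 10% DMSO. Buffer was 50 mM Tris-HCl, 5 mM MgCl2, 0.1 mM ZnCl2, pH 9.5, at 37 °C. pNP-TMP substrate was 400 µM for NPP1, 500 µM for NPP2, 600 µM for NPP3. Absorbance at 405 nm was read before and after substrate addition. Percent inhibition was determined in triplicate.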

For assay [2], the target named is T2, Ectonucleotide pyrophosphatase/phosphodiesterase family member 3 (Homo sapiens) (UniProt O14638).
T2 sequence (whole entry): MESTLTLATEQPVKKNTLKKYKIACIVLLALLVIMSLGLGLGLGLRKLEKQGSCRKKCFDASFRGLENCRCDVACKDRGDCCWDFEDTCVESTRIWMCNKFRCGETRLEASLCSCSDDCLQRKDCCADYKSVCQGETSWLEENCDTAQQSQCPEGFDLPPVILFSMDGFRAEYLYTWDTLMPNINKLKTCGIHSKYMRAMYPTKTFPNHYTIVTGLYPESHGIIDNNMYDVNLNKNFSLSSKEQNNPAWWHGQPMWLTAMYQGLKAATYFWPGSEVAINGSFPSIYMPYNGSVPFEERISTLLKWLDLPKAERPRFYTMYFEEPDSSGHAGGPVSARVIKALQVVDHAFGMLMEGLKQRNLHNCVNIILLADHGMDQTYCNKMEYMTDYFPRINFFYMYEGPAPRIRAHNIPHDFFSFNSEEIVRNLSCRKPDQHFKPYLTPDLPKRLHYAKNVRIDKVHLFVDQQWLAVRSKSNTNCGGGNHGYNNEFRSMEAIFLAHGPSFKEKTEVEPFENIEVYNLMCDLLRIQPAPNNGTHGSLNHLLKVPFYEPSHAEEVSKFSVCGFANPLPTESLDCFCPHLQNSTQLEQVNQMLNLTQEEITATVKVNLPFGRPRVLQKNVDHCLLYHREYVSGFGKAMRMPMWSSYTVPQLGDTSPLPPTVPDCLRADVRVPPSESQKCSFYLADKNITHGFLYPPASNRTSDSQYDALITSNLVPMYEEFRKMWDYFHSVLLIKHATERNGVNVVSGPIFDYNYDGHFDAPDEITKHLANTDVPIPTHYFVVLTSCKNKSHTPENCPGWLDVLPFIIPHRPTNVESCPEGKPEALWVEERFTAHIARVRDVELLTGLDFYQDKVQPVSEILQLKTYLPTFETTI
Nature of the assay: Inhibition of human NPP3 expressed in African green monkey COS7 cell membranes pre-incubated for 10 mins before pNP-TMP substrate addition and further incubated for 15 mins by colorimetric method relative to untreated control. Further details: concentration or dose not given beside the values. The gist of the method:
as §1

Assay [3] deals with T3, Ectonucleotide pyrophosphatase/phosphodiesterase family member 1 (Homo sapiens) (UniProt P22413).
T3 sequence (whole entry): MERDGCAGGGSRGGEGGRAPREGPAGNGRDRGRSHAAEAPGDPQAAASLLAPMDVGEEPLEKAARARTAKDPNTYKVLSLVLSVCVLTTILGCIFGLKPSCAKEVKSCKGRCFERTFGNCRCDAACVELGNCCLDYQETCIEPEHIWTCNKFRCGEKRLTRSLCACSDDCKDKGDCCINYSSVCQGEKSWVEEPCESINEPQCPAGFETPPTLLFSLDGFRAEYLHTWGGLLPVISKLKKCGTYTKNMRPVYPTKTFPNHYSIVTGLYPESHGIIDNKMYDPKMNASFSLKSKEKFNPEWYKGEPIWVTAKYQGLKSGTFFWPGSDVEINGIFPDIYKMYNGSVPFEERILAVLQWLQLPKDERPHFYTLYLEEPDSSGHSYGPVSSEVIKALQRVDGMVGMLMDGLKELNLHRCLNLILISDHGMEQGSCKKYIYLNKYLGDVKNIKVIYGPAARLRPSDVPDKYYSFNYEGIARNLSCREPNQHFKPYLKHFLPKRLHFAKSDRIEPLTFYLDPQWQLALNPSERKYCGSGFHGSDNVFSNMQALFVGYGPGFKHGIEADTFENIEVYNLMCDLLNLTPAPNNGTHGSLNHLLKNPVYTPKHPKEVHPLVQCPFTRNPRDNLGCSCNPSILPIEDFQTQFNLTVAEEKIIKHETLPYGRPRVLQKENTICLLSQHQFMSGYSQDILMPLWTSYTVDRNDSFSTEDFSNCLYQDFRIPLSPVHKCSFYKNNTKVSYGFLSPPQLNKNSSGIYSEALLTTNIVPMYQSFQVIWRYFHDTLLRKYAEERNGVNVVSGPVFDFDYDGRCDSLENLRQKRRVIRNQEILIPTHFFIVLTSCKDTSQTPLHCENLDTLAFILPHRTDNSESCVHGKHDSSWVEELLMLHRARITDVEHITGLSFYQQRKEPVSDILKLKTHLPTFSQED
Nature of the assay: Inhibition of human NPP1 expressed in African green monkey COS7 cell membranes pre-incubated for 10 mins before pNP-TMP substrate addition and further incubated for 15 mins by colorimetric method relative to untreated control. Further details: concentration or dose not given beside the values. An outline of the steps:
as §1

Assay [4] has as its target T2, Ectonucleotide pyrophosphatase/phosphodiesterase family member 3 (Homo sapiens). Nature of the assay: Potency index, ratio of IC50 for suramin to IC50 for test compound for inhibition of human NPP3 expressed in African green monkey COS7 cell membranes pre-incubated for 10 mins before pNP-TMP substrate addition and further incubated for 15 mins by colorimetric method.

Assay [5] concerns the target T4, Ectonucleotide pyrophosphatase/phosphodiesterase family member 3 (Homo sapiens, UniProt O14638).
T4 sequence (O14638 whole entry): T2 sequence (whole entry)
Nature of the assay: Inhibition of human NPP3 expressed in African green monkey COS7 cell membranes pre-incubated for 10 mins before pNP-TMP substrate addition and further incubated for 15 mins by colorimetric method.

The target in assay [6] is T1, Autotaxin. Nature of the assay: Inhibition of human NPP2 expressed in African green monkey COS7 cell membranes pre-incubated for 5 mins before pNP-TMP substrate addition and further incubated for 35 mins by colorimetric method. The gist of the method:
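Colorimetric assay in 50 mM Tris-HCl, 5 mM MgCl2, 0.1 mM ZnCl2, pH 9.5, at 37 °C. Enzyme amounts: NPP1 35 ng, NPP2 338 ng, NPP3 37 ng. Pre-read at 405 nm was taken, then pNP-TMP was added: 400 µM for NPP1, 500 µM for NPP2, 600 µM for NPP3. A second 405 nm read followed. Runs were in triplicate. IC50 came from serial dilutions by non-linear curve fitting.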

In the case of `CC(C)c1cc(C(C)C)c(S(=O)(=O)Oc2ccc(NC(=O)C3CCCCCCC3)cc2)c(C(C)C)c1`, the values for the inhibition (against Autotaxin [1]; in assay [2]; in assay [3]) were 46%, 30% and 30%, respectively.

For `CC(C)c1cc(C(C)C)c(S(=O)(=O)Oc2ccc(NC(=O)C3CCCCCC3)cc2)c(C(C)C)c1`, the inhibition – broadly, the change of the read-out against control, counted positive when it falls – at Autotaxin [1] came to 23%; in assay [2], 37%; in assay [3] it was 29%.

In the case of `O=C(Nc1ccc(OS(=O)(=O)c2ccc(C(F)(F)F)cc2)cc1)C1CCCCCCC1`, in assay [4], the Ratio IC50 is 6. The IC50 – broadly, the midpoint of a concentration-inhibition curve – in assay [5] came to 0.214 µM; at Autotaxin [6], 0.679 µM. Moreover, in assay [3], the inhibition is 29%.

For `CC(C)(C)c1ccc(S(=O)(=O)Oc2ccc(NC(=O)C3CCCCCCC3)cc2)cc1`, the inhibition was found to be 49% against Autotaxin [1], 46% in assay [2] and 40% in assay [3].

Turning to `Cc1ccc(S(=O)(=O)Oc2ccc(NC(=O)C3CCCCC3)cc2)cc1`, the inhibition against Autotaxin [1] was determined as 27%; in assay [2], 39%; in assay [3], 43%.
